Results: ChEMBL document CHEMBL4706654, “Novel cyanothiouracil and cyanothiocytosine derivatives as concentration-dependent selective inhibitors of U87MG glioblastomas: Adenosine receptor binding and potent PDE4 inhibition” (Eur J Med Chem, 2021)

How the values were obtained:
U-87 MG [1] = assay: Antiproliferative activity against human U-87 MG cells assessed as reduction in cell viability measured after 24 to 48 hrs by MTT assay; assay type: functional, cell-based, U-87MG ATCC
Summary of the method: (§1)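 Cells seeded per well 24 h before treatment: HEK293 at 5.10^4, MCF7 at 4.10^4, U87MG at 10^5. Compounds were dissolved in DMSO (less than 1%) and diluted in DMEM, then incubated 24 and 48 h. Cells were washed with D-PBS and given MTT (from a 5 mg/mL stock) for 4 h, dissolved in DMSO, read at 540 nm. % viability = sample/control absorbance ×100. At least three independent experiments.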

[2] = (§2) Cytotoxicity against HEK293 cells assessed as cell viability at 100 uM measured after 24 to 48 hrs by MTT assay relative to control; assay type: cell-based; conditions: human, HEK293 cells, time 24-48 hrs, read-out: Activity; summary of the method: as §1
U-87 MG [3] = assay: Antiproliferative activity against human U-87 MG cells assessed as cell viability at 5 uM measured after 24 to 48 hrs by MTT assay relative to control; assay type: functional, U-87MG ATCC; conditions: time 24-48 hrs, read-out: Activity; summary of the method: as §1
U-87 MG [4] = assay: Antiproliferative activity against human U-87 MG cells assessed as cell viability at 10 uM measured after 24 to 48 hrs by MTT assay relative to control; assay type: functional, U-87MG ATCC; conditions: time 24-48 hrs, read-out: Activity; summary of the method: as §1
U-87 MG [5] = assay: Antiproliferative activity against human U-87 MG cells assessed as cell viability at 50 uM measured after 24 to 48 hrs by MTT assay relative to control; assay type: functional, U-87MG ATCC; conditions: time 24-48 hrs, read-out: Activity; summary of the method: as §1
U-87 MG [6] = assay: Antiproliferative activity against human U-87 MG cells assessed as cell viability at 100 uM measured after 24 to 48 hrs by MTT assay relative to control; assay type: functional, U-87MG ATCC; conditions: time 24-48 hrs, read-out: Activity; summary of the method: as §1
MCF7 = assay: Antiproliferative activity against human MCF7 cells assessed as reduction in cell viability measured after 24 to 48 hrs by MTT assay; assay type: functional, cell-based; summary of the method: as §1
[7] = molecular target: T1, Adenosine receptor A1 (Homo sapiens) (UniProt P30542); assay: Displacement of [3H]DPCPX from recombinant human A1 adenosine receptor expressed in CHO cell membranes at 1 uM measured after 60 mins by liquid scintillation counting method relative to control; conditions: Membrane
T1 sequence (whole entry): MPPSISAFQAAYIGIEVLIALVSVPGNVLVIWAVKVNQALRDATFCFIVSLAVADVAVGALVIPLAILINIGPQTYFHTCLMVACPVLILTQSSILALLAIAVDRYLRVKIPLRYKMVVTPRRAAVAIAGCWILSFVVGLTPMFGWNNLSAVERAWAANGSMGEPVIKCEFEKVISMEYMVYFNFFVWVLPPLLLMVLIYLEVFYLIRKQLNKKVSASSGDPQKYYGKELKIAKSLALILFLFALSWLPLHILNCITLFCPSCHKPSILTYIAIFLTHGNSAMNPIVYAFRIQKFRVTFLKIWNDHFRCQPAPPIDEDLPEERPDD
Summary of the method: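 Membranes from CHO cells expressing recombinant hA1 (40 μg/tube) were incubated with 2 nM [3H]DPCPX and test compound at 1 μM in 50 mM Tris-HCl (pH 7.4, 10 mM MgCl2) for 60 min at 25°C. Bound radioligand was separated by GF/B filtration and counted by liquid scintillation. Results are given as percent inhibition of specific binding.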

[8] = molecular target: Adenosine receptor A2a (Homo sapiens) (UniProt P29274); assay: Displacement of [3H]ZM241385 from recombinant human A2A adenosine receptor expressed in HEK293 cell membranes at 1 uM measured after 60 mins by liquid scintillation counting method relative to control; conditions: Membrane
Sequence of Adenosine receptor A2a (Homo sapiens) (P29274 whole entry): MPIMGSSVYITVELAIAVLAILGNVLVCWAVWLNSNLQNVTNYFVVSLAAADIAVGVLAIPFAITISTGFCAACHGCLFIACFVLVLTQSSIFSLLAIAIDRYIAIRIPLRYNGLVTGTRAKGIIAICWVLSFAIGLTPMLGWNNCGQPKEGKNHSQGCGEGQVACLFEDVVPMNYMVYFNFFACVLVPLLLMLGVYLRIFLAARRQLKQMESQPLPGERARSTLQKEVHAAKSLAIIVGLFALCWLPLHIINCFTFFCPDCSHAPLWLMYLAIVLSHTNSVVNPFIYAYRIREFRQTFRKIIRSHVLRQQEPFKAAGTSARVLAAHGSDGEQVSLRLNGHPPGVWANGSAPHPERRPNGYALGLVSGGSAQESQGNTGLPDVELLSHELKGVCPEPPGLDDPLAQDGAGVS
Summary of the method: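 HEK293 membranes expressing hA2A (20 μg/tube) were incubated with 15 nM [3H]ZM241385 and 1 μM test compound for 60 min at 25°C in 50 mM Tris-HCl, pH 7.4, 10 mM MgCl2. The reaction was stopped by GF/B filtration, followed by scintillation counting. Read-out was percent inhibition of specific binding.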

[9] = molecular target: 3',5'-cyclic-AMP phosphodiesterase 4B (Homo sapiens, UniProt Q07343); assay: Inhibition of recombinant human PDE4B using […] as substrate measured after 90 mins by colorimetric assay
Sequence of 3',5'-cyclic-AMP phosphodiesterase 4B (Q07343 whole entry): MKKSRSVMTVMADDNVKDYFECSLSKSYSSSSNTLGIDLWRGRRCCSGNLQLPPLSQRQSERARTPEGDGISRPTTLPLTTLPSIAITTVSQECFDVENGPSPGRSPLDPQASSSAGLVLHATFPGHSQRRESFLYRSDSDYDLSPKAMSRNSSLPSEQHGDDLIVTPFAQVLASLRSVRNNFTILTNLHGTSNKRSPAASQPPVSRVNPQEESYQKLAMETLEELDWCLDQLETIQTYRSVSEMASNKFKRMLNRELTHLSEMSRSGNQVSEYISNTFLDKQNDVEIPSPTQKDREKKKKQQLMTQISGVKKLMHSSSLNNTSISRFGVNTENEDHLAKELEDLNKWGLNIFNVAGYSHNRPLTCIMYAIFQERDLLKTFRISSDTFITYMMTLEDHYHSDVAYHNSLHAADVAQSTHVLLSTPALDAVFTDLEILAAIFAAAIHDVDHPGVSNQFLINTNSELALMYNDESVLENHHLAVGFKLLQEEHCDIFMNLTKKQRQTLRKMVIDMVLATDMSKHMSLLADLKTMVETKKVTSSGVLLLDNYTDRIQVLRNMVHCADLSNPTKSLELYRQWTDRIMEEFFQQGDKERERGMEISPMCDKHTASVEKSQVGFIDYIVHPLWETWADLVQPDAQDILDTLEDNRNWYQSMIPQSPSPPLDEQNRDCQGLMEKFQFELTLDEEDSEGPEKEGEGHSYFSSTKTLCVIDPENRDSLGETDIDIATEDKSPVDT
Summary of the method: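 Recombinant human PDE4 was incubated with 0.5 μM 5′-cGMP plus 5′-nucleotidase for 90 min at 30°C. The reaction was stopped with termination buffer for 20 min at room temperature, and released phosphate was read at OD 620 nm. IC50 was determined from 6 inhibitor concentrations. Compound stocks were in DMSO (less than 1%), with at least triplicate runs, mean ± SD.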

HEK293 [10] = assay: Cytotoxicity against HEK293 cells assessed as reduction in cell viability measured after 24 to 48 hrs by MTT assay; assay type: cell-based; conditions: Homo sapiens; summary of the method: as §1
HEK293 [11] = assay: as §2; assay type: cell-based; conditions: human, hek293, 100 µM, time 24-48 hrs; summary of the method: as §1
[12] = molecular target: T2, Adenosine receptor A2b (Homo sapiens) (UniProt P29275); assay: Displacement of [3H]ZM241385 from A2B adenosine receptor (unknown origin) at 1 uM measured after 60 mins by liquid scintillation counting method relative to control
T2 sequence (whole entry): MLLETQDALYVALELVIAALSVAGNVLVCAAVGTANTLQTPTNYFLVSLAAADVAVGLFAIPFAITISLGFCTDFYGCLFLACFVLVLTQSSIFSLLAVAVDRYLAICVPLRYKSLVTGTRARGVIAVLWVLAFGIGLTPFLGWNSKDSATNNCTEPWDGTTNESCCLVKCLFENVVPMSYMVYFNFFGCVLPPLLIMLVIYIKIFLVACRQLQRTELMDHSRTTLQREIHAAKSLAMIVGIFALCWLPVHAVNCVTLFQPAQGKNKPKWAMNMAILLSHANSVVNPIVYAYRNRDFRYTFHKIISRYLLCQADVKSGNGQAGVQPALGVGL

[13] = molecular target: T2, Adenosine receptor A2b (Homo sapiens); assay: Displacement of [3H]ZM241385 from A2B adenosine receptor (unknown origin) at 10 uM measured after 60 mins by liquid scintillation counting method relative to control

Row | SMILES | IC50 (U-87 MG [1]) | viability at 100 µM [2] | viability at 5 µM (U-87 MG [3]) | viability at 10 µM (U-87 MG [4]) | viability at 50 µM (U-87 MG [5]) | viability at 100 µM (U-87 MG [6]) | IC50 (MCF7) | inhibition [7] | inhibition [8] | IC50 [9] | IC50 (HEK293 [10]) | Activity (HEK293 [11]) | inhibition [12] | inhibition [13]
1 | COc1ccc(-c2nc(SCC(=O)c3sc(-c4ccccc4)nc3C)nc(N)c2C#N)cc1 | 14 µM | > 50% | 68.8% | 60.8% | 33.8% | 17.2% | 27.2 µM | -4.6% | 0.8% | 33.1 µM | – | – | – | –
2 | COc1ccc(-c2nc(SCC(=O)c3sc(-c4ccccc4)nc3C)[nH]c(=O)c2C#N)cc1OC | 15.3 µM | – | 80.8% | 69.8% | 21.4% | 6.48% | 63.7 µM | 10% | 12% | > 100 µM | 91.8 µM | – | – | –
3 | Cc1nc(-c2ccc(Cl)cc2)sc1C(=O)CSc1nc(N)c(C#N)c(-c2ccccc2)n1 | 11.4 µM | > 50% | 71.1% | 67.9% | 15.2% | 4.59% | 25.2 µM | 8.7% | -1.4% | 22.1 µM | – | – | – | –
4 | COc1ccc(-c2nc(C)c(C(=O)CSc3nc(N)c(C#N)c(-c4ccccc4)n3)s2)cc1 | 8.54 µM | – | 61.8% | 57.8% | 16.5% | 5.25% | 72.1 µM | -2.8% | -2.6% | 11.2 µM | – | > 50% | – | –
5 | Cc1nc(-c2ccc(Cl)cc2)sc1C(=O)CSc1nc(N)c(C#N)c(-c2ccc(Cl)cc2)n1 | 3.42 µM | – | 46.1% | 37.3% | 15.5% | 1.65% | 12.5 µM | -3.7% | 1.8% | 24.1 µM | 73 µM | – | – | –
6 | COc1ccc(-c2nc(C)c(C(=O)CSc3nc(N)c(C#N)c(-c4ccc(Cl)cc4)n3)s2)cc1 | 4.54 µM | – | 51.4% | 44% | 23.1% | 3.9% | 11.2 µM | 1.1% | -7.1% | 0.97 µM | 39.2 µM | – | – | –
7 | COc1ccc(-c2nc(C)c(C(=O)CSc3nc(-c4ccc(OC)c(OC)c4)c(C#N)c(=O)[nH]3)s2)cc1 | 12.5 µM | – | 81.2% | 57.6% | 22.2% | 5.39% | 24 µM | 2.5% | 8.5% | 17.1 µM | 23.3 µM | – | – | –
8 | COc1ccc(-c2nc(C)c(C(=O)CSc3nc(N)c(C#N)c(-c4ccc(OC)cc4)n3)s2)cc1 | 1.56 µM | – | 35.6% | 28.7% | 13% | 0.26% | 24.3 µM | 9% | – | 3.15 µM | – | > 50% | 18% | 49%
